Compounds with a hit are over-represented: about 5.9% of the library has one in this group of screens.
Phagocytosis inh: macrophage phagocytosis inhibition. hit rate 0.07% among 110,000. J774A.1 macrophage IgG-bead phagocytosis, imaging. inhibition, % at 5 µM;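 active = inhibition above the mean of the plate negative controls plus 5 SD, cut at about 13% in these data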;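 note: phagocytic index as fraction of beads internalized from green versus red external bead signal; plate controls were DMSO negative control for no effect and cytochalasin-D positive control for full effect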
hDAT+cocaine: modulates human dopamine transporter uptake under cocaine; B-score at 10 µM; hit rate 1.3% among 110,000; Q01959; LLC-PK1 hDAT cells, [14C]-dopamine uptake with cocaine IC80; actives deviate in either direction;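 active = Z score or B-score, a plate-position-corrected score, falls beyond the plate's 99.7% confidence bounds, in either direction; inactive = both scores lie inside the 99.7% bounds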;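 note: scored against the spread of the other compound wells on the same plate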
Cav32 inh: inhibitors of human Cav3.2 T-type calcium channel. Cav3.2-expressing cells, Fluo-4 calcium fluorescence FDSS; stronger effect = lower value. O95180. AID 449739. hit rate 4% among 100,000. B-score at 10 µM;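 active = single-dose well whose peak fluorescence ratio is a statistical outlier from its plate by either plate-standardised score or position-corrected B-score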
Pyk2 oligo antag: blocks oligomerization of human Pyk2 in cells | Q293 cells, Pyk2 FERM NanoBiT luminescence; stronger effect = lower value | z-score (the deposit names both 25 µM and 10 µM) | hit rate 0.83% among 99,000 | AID 1347419;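 active = Z-score of -3 or lower, scaled per plate to the spread of control and sample wells; inactive = z-score above -3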;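 note: negative z-score means lost luminescence so less FERM oligomerization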
Target sequence (Q14289 whole entry, looked up): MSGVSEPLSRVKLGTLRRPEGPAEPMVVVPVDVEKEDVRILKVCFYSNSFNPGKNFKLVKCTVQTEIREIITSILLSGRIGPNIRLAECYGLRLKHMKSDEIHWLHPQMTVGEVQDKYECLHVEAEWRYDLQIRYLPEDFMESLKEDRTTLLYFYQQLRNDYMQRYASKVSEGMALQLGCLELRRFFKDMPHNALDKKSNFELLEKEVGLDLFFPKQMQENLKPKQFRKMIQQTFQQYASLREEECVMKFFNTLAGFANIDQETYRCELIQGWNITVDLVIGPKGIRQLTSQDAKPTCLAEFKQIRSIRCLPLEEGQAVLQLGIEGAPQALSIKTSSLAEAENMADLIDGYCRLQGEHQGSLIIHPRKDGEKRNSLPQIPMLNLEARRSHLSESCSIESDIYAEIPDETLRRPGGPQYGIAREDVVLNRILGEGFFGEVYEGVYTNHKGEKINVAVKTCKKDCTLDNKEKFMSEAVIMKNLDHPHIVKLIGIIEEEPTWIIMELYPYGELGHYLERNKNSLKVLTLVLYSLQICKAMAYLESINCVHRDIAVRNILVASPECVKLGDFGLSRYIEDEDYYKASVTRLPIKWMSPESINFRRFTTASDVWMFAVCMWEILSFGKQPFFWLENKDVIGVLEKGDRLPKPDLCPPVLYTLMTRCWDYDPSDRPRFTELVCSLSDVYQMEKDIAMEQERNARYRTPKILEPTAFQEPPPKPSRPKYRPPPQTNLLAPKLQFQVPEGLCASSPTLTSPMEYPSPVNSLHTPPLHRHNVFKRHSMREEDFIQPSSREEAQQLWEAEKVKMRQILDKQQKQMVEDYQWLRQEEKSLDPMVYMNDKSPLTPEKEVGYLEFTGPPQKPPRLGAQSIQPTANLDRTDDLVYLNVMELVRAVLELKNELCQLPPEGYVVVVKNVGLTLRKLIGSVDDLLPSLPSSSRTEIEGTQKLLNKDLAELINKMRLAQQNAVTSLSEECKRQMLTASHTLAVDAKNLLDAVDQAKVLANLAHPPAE
Rev-RRE block: inhibitors of HIV-1 Rev-RRE RNA interaction. P05866. Rev peptide-RRE RNA binding, FRET. hit rate 0.79% among 97,000. AID 704. inhibition, % at 8 µM;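 active = inhibition above the screen-wide mean plus 3 SD, cut at about 35% in these data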;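 note: 0% = median DMSO wells and 100% = median Neomycin B control wells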
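Assay system: labelled RRE RNA duplex and labelled Rev peptide / Medium: HEPES pH 7.5 salt buffer with EDTA / Reagent: labelled Rev peptide / Schedule: 5 + 15 min at 25 °C / Signal: FRET, excitation 480 nm, emission 540 nm donor and 671 nm acceptor / Benchmarks: DMSO and neomycin B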
Measles CPE: protection of cells from measles virus | Measles virus-infected cells, CPE protection, absorbance | protection (pct of control), % at 4 µM | hit rate 1.5% among 140,000 | AID 841; in the data active = protection mostly above about 24%, no sharp cut-off; inactive = mostly below about 26%
* hit, by the source's call; . = not tested or not shown.

SMILES | Phagocytosis inh | hDAT+cocaine | Cav32 inh | Pyk2 oligo antag | Rev-RRE block | Measles CPE
CC(Oc1ccc(Cl)cc1)C(=O)NNC(=S)NC(=O)c1ccco1 (configuration not stated) | 3 | . | . | . | . | 5
Cc1ccsc1C(=O)OC1CCOC1=O (configuration not stated) | 0 | 0.64 | 1.3 | 0.11 | . | 9
COC1=C(N)C(=O)c2nc(-c3nc(C(=O)O)c(C)c(-c4ccc(OC)c(OC)c4O)c3N)ccc2C1=O | . | -4.1* | 0.071 | . | . | 5
CCCCNS(=O)(=O)c1ccc2nc(SCC(=O)Nc3ccccc3Cl)[nH]c2c1 | -5 | . | . | . | . | 37
O=C(NCc1ccco1)c1cc(-c2cccs2)nc2ccccc12 | . | . | . | . | . | 59*
CCOC(=O)C1=NN(c2ccccc2C)C2=NC(C)=C(C(=O)OC)C(c3cccs3)N12 (configuration not stated) | . | 0.35 | -6* | 0.01 | -2 | 5
CCOC(=O)C1CCN(CC(=O)Nc2c(C(=O)OC)[nH]c3ccc(Cl)cc23)CC1 | -2 | 0.72 | -1.4 | -0.5 | 14 | 26
COc1cc(C(=O)NC2CC3CCCC(C2)N3CC(=O)Nc2ccccc2)cc(OC)c1OC (configuration not stated) | -1 | 1.2 | 4.4* | -0.18 | 3 | 14
C=CCOc1cccc(C2C(C(=O)c3ccc(C)o3)=C(O)C(=O)N2Cc2ccncc2)c1 (configuration not stated) | 1 | -0.97 | 0.88 | -0.03 | 3 | 20
CCOC(=O)N1CCC(Nc2ccc3nnc(-c4ccccc4)n3n2)CC1 | -1 | 2.2 | 2.7* | . | 6 | 19
CCN1CCN(CCNC(=O)c2cn(Cc3ccccc3F)nn2)CC1 | . | -1.6 | 0.13 | -0.29 | 3 | 41*
O=C(COC(=O)c1c2c(nc3ccccc13)CCCC2)Nc1ccc2c(c1)OCO2 | . | 0.24 | -2.5 | -3.5* | 6 | 6
COc1cc(/C=C(/C#N)c2ccccc2)ccc1Oc1ccc([N+](=O)[O-])cn1 | 0 | -0.89 | -2.4 | 0.38 | 7 | 11
CCSc1nnc(-c2ccncc2)o1 | -1 | 0.25 | 0.34 | 1.1 | 6 | 3
O=C(NCCCNCc1ccccc1)c1ccncc1 | 0 | -1.2 | 0.012 | -0.03 | 10 | 40*
COc1ccc(-c2cc(C(F)(F)F)nc(SCC(=O)NCc3cccs3)n2)cc1OC | -4 | . | . | . | . | 9
O=C(NCc1cccnc1)c1cc(-c2ccccc2)on1 | -2 | 3.6* | 0.28 | -0.85 | 4 | 15
Cc1cc(C)n(-c2ccc(C(=O)OCC(=O)NCc3ccc(F)cc3)cc2)n1 | -3 | . | . | . | . | 5
Nc1nc(CSc2ccccn2)nc(Nc2ccccc2)n1 | 2 | 1.5 | 0.12 | 0.09 | 0 | 1
CCOc1ccc(-c2nc(CSCC(=O)NC3CCCc4ccccc43)c(C)o2)cc1 (configuration not stated) | 0 | 1.1 | -6.3* | -0.15 | -3 | 5
Cc1cc(C)c(NC(=O)/C(=C/c2ccco2)c2ccccc2)c(C)c1 | 0 | 0.1 | -2.7 | 0.35 | 11 | 11
COc1ccc(C2C(C(=O)Nc3ccccc3)=C(C)N=C3SCC(=O)N32)cc1 (configuration not stated) | . | 0.57 | -9.9* | -0.12 | 6 | 9
CC(C)Cc1nnc(NS(C)(=O)=O)s1 | 0 | -7.8* | -0.27 | -0.13 | 6 | 23
O=C(COC(=O)[C@H](Cc1ccccc1)NS(=O)(=O)c1ccccc1F)NC1CCCCC1 | 0 | 1.3 | -4.9* | 0.25 | 5 | 39
C=CCNC(=O)c1onc(CSc2ccccn2)c1C(=O)NCC=C | . | -0.28 | 0.97 | . | . | .
SMILES | Phagocytosis inh | hDAT+cocaine | Cav32 inh | Pyk2 oligo antag | Rev-RRE block | Measles CPE
COc1ccc(N(CC(=O)NN=C2CCCCCCC2)S(=O)(=O)c2ccccc2)cc1Cl | 0 | 0.13 | -0.64 | -0.31 | 5 | 15
COc1ccc(Nc2oc(COc3cccc(C)c3)nc2C#N)cc1 | 0 | -0.45 | -1.6 | -0.24 | 13 | 9
O=C1CN=CN=CN1c1ccc(Cl)cc1Cl | -6 | . | . | . | . | 45*
O=C(NC(=S)NNC(=O)c1ccccc1[N+](=O)[O-])c1ccccc1 | . | -0.29 | -8.4* | 0.95 | 6 | 24
CCCCNC(=O)c1onc(CSc2ccc(C(C)C)cc2)c1C(=O)O | -1 | -0.25 | -0.17 | . | -2 | 5
COc1ccc(C(=O)Nn2c(SCC(=O)NCC3CCCO3)nc3ccccc3c2=O)cc1 (configuration not stated) | 0 | -8.4* | -0.09 | -1.6 | 4 | 7
Cc1cccc(NC(=O)CNc2cc(C)ccc2C)c1 | -1 | 0.24 | -5.8* | 0.86 | 0 | 11

From PubChem BioAssay
